What all share (type): functional
In one test the test system is HCT-15. The test is described as follows: Cytotoxicity against human HCT15 cells assessed as inhibition of cell proliferation measured after 72 hrs by sulforhodamine B assay. To be noted: for GI50: HCT-15, 72 h. The gist of the method: (§1)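 Cells seeded at 2 × 10^3 cells/well and exposed to a range of concentrations for 72 h, with adriamycin as reference. Fixed in 10% trichloroacetic acid overnight at 4 °C, stained with 0.4% SRB for 1 h, washed with 1% acetic acid, dye solubilized in 10 mM Tris, absorbance read at 690 nm. GI50 taken from dose–response curves corrected for starting cell count; mean of triplicates.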
(In general: In SRB staining, fixed cells bind dye roughly in proportion to their protein.)

In a further test the test system is ACHN. The test is described as follows: Cytotoxicity against human ACHN cells assessed as inhibition of cell proliferation measured after 72 hrs by sulforhodamine B assay. The gist of the method:
as §1

The test system of the next test is PC-3. The test is described as follows: Cytotoxicity against human PC3 cells assessed as inhibition of cell proliferation measured after 72 hrs by sulforhodamine B assay. The following applies: for GI50: PC-3, 72 h. The gist of the method:
as §1

For the next test, the system named is NCI-H23. The test is described as follows: Cytotoxicity against human NCI-H23 cells assessed as inhibition of cell proliferation measured after 72 hrs by sulforhodamine B assay. To be noted: for GI50: NCI-H23, 72 h. The gist of the method:
as §1

The subject of a further test is MDA-MB-231. The test is described as follows: Cytotoxicity against human MDA-MB-231 cells assessed as inhibition of cell proliferation measured after 72 hrs by sulforhodamine B assay. To be noted: for GI50: MDA-MB-231, 72 h. The gist of the method:
as §1

The test system of a further test is NUGC-3. The test is described as follows: Cytotoxicity against human NUGC3 cells assessed as inhibition of cell proliferation measured after 72 hrs by sulforhodamine B assay. The following applies: for GI50: NUGC-3, 72 h. In short, it runs like this: as §1

What is called GI50 is the concentration that inhibits growth by half.

Structures are written as SMILES. Structures can show the parent of a compound that is named as a salt. Active and inactive are the calls of the source. The calls are words filed in the database; no cut-off is given here.

On to `COc1cccc2c1C(=O)c1c(O)c3c(c(O)c1C2=O)C[C@@](O)(C(=O)CO)C[C@@H]3O[C@H]1C[C@H](N)[C@H](O)[C@H](C)O1` [DOXORUBICIN HYDROCHLORIDE], for which the GI50 with HCT-15 was determined as 50 nM; with ACHN it was 70 nM; in the test with PC-3, 90 nM; in the test on NCI-H23, 80 nM; in the test on MDA-MB-231, 70 nM; in the test with NUGC-3, 70 nM.
`CC(=O)O[C@@H]1C=C2CO[C@@H](O)[C@]2(O)[C@@]2(C)CC[C@H](O)C(C)(C)[C@H]12`: the outcome in the test with HCT-15, in the test on ACHN, in the test on PC-3, with NCI-H23, with MDA-MB-231 and with NUGC-3 was inactive.
With `CC1(C)CCC[C@@]2(C)[C@H]1[C@@H](O)C=C1CO[C@@H](O)[C@@]12O`, the GI50 in the test with HCT-15 came to 1800 nM; in the test on ACHN, 2000 nM; in the test on PC-3, 6000 nM; with NCI-H23 it was 2100 nM; in the test with MDA-MB-231, 2300 nM; in the test with NUGC-3 it was 2400 nM.
`CO[C@@H]1C=C2CO[C@@H](O)[C@]2(O)[C@@]2(C)CCCC(C)(C)[C@H]12`: the result with HCT-15, in the test with ACHN, in the test on PC-3, in the test with NCI-H23, in the test on MDA-MB-231 and in the test on NUGC-3 was inactive.
As to `CC1(C)CCC[C@@]2(C)[C@H]1C(=O)C=C1CO[C@@H](O)[C@@]12O`, the GI50 in the test on HCT-15 is 5400 nM; in the test on ACHN, 3600 nM; in the test with PC-3 it was 4600 nM; in the test with NCI-H23, 4300 nM; in the test with MDA-MB-231, 4000 nM; in the test with NUGC-3, 2300 nM.
`CO[C@H]1C=C2CO[C@@H](O)[C@]2(O)[C@@]2(C)CCCC(C)(C)[C@H]12`: the GI50 in the test on HCT-15 worked out at 1600 nM; in the test on ACHN, 1200 nM; in the test with PC-3, 2000 nM; with NCI-H23, 1400 nM; with MDA-MB-231 it was 1500 nM; with NUGC-3, 1900 nM.
Turning to `C[C@]1(CO)CCC[C@@]2(C)[C@H]1[C@H](O)C=C1CO[C@@H](O)[C@@]12O`, the result in the test with HCT-15, with ACHN, in the test with PC-3, in the test on NCI-H23, in the test on MDA-MB-231 and in the test with NUGC-3 was inactive.

Source of the values: ChEMBL document CHEMBL4145609, “Cytotoxic Drimane Sesquiterpenoids Isolated from Perenniporia maackiae” (2018).
